In article PMC7856040 (ChemMedChem, 2020):

Legend:
[1] = target: AeKir (Aedes aegypti, UniProt L0EQS9); test: fluorescence-based in vitro thallium; assay type: cell-based; details: HEK293
In short: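 Fluorescence thallium-flux read-out in HEK293 cells expressing AeKir under tetracycline induction. Signals normalized to baseline Tl+ flux in the same line left uninduced by tetracycline. IC50 is the mean ± SEM of at least three independent experiments. Percent inhibition is taken at the highest concentration tested.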

[2] = tested on: first instar (Liverpool, LVP) Ae. aegypti; test: larvae toxicity screen, small molecules added to the rearing water; assay type: in vivo; details: for mortality at 48 h compared to VU854: 100 μM, first instar LVP larvae, one-way ANOVA, Dunnett's test; for mortality at 100 µM: Aedes aegypti, 48 h, read-out: mortality at 48 h
[3] = tested on: first instar (LVP or PR) Ae. aegypti; test: larval toxicity concentration response curve; assay type: in vivo

Structure (SMILES) | inhibition at 30000 µM [1] [%] | further results
O=[N+]([O-])c1ccc(N2CCN(S(=O)(=O)c3ccc(F)cc3)CC2)cc1NCc1ccon1 [Compound 9r, 5-(4-((4-fluorophenyl)sulfonyl)piperazin-1-yl)-N-(isoxazol-3-ylmethyl)-2-nitroaniline] | 99 | 
O=[N+]([O-])c1ccc(N2CCN(S(=O)(=O)c3ccc(F)cc3)CC2)cc1NCc1cc2ccccc2o1 [Compound 9t, N-(benzofuran-2-ylmethyl)-5-(4-((4-fluorophenyl)sulfonyl)piperazin-1-yl)-2-nitroaniline] | 10 | 
O=[N+]([O-])c1ccc(N2CCN(S(=O)(=O)c3ccc(F)cc3)CC2)cc1NCc1ncco1 [Compound 9k, 5-(4-((4-fluorophenyl)sulfonyl)piperazin-1-yl)-2-nitro-N-(oxazol-2-ylmethyl)aniline] | 98 | 
Cc1ncc(CNc2cc(N3CCN(S(=O)(=O)c4ccc(F)cc4)CC3)ccc2[N+](=O)[O-])s1 [Compound 9j, 5-(4-((4-fluorophenyl)sulfonyl)piperazin-1-yl)-N-((2-methylthiazol-5-yl)methyl)-2-nitroaniline] | 111 | 
CC(Nc1cc(N2CCN(S(=O)(=O)c3ccc(F)cc3)CC2)ccc1[N+](=O)[O-])c1ncco1 (stereo not shown) [Compound 9l, 5-(4-((4-fluorophenyl)sulfonyl)piperazin-1-yl)-2-nitro-N-(1-(oxazol-2-yl)ethyl)aniline] | 109 | 
Cc1nc(CNc2cc(N3CCN(S(=O)(=O)c4ccc(F)cc4)CC3)ccc2[N+](=O)[O-])no1 [Compound 9q, 5-(4-((4-fluorophenyl)sulfonyl)piperazin-1-yl)-N-((5-methyl-1,2,4-oxadiazol-3-yl)methyl)-2-nitroaniline] | 109 | mortality at 48 h compared to VU854 [2]: similarly efficacious as VU854
CC(Nc1cc(N2CCN(S(=O)(=O)c3ccc(F)cc3)CC2)ccc1[N+](=O)[O-])c1nccs1 (stereo not shown) [Compound 9i, 5-(4-((4-fluorophenyl)sulfonyl)piperazin-1-yl)-2-nitro-N-(1-(thiazol-2-yl)ethyl)aniline] | 107 | 
O=[N+]([O-])c1ccc(N2CCN(S(=O)(=O)c3ccc(F)cc3)CC2)cc1F [Compound 8, 1-(3-fluoro-4-nitrophenyl)-4-((4-fluorophenyl)sulfonyl)piperazine] | 100 | mortality at 48 h compared to VU854 [2]: significantly greater mortality; mortality at 100 µM [2]: 100%; times more potent against the LVP strain (versus PR) ([3]; CRC, 48 h): ~ 2 times
Cc1cnc(CNc2cc(N3CCN(S(=O)(=O)c4ccc(F)cc4)CC3)ccc2[N+](=O)[O-])o1 [Compound 9n, 5-(4-((4-fluorophenyl)sulfonyl)piperazin-1-yl)-N-((5-methyloxazol-2-yl)methyl)-2-nitroaniline] | 100 | mortality at 48 h compared to VU854 [2]: similarly efficacious as VU854
Cc1cc(CNc2cc(N3CCN(S(=O)(=O)c4ccc(F)cc4)CC3)ccc2[N+](=O)[O-])no1 [Compound 9f, 5-(4-((4-fluorophenyl)sulfonyl)piperazin-1-yl)-N-((5-methylisoxazol-3-yl)methyl)-2-nitroaniline] | 109 | 
O=[N+]([O-])c1ccc(N2CCN(S(=O)(=O)c3ccc(F)cc3)CC2)cc1NCc1nccs1 [Compound 9h, 5-(4-((4-fluorophenyl)sulfonyl)piperazin-1-yl)-2-nitro-N-(thiazol-2-ylmethyl)aniline] | 97 | 
O=[N+]([O-])c1ccc(N2CCN(S(=O)(=O)c3ccc(F)cc3)CC2)cc1NCc1nc2ccccc2o1 [Compound 9u, N-(benzo[d]oxazol-2-ylmethyl)-5-(4-((4-fluorophenyl)sulfonyl)piperazin-1-yl)-2-nitroaniline] | 29 | 
Cc1nnc(CNc2cc(N3CCN(S(=O)(=O)c4ccc(F)cc4)CC3)ccc2[N+](=O)[O-])s1 [Compound 9s, 5-(4-((4-fluorophenyl)sulfonyl)piperazin-1-yl)-N-((5-methyl-1,3,4-thiadiazol-2-yl)methyl)-2-nitroaniline] | 61 | mortality at 48 h compared to VU854 [2]: similarly efficacious as VU854
Cc1nnc(CNc2cc(N3CCN(S(=O)(=O)c4ccc(F)cc4)CC3)ccc2[N+](=O)[O-])o1 [Compound 9g, 5-(4-((4-fluorophenyl)sulfonyl)piperazin-1-yl)-N-((5-methyl-1,3,4-oxadiazol-2-yl)methyl)-2-nitroaniline] | 110 | 
O=[N+]([O-])c1ccc(N2CCN(S(=O)(=O)c3ccc(F)cc3)CC2)cc1NCc1cnco1 [Compound 9m, 5-(4-((4-fluorophenyl)sulfonyl)piperazin-1-yl)-2-nitro-N-(oxazol-5-ylmethyl)aniline] | 99 | 
O=[N+]([O-])c1ccc(N2CCN(S(=O)(=O)c3ccc(F)cc3)CC2)cc1NCc1ncon1 [Compound 9p, N-((1,2,4-oxadiazol-3-yl)methyl)-5-(4-((4-fluorophenyl)sulfonyl)piperazin-1-yl)-2-nitroaniline] | 109 | mortality at 48 h compared to VU854 [2]: significantly greater mortality; mortality at 100 µM [2]: 99%; mortality at 100 µM ([3]; Aedes aegypti, 48 h, read-out: maximal mortality within 48 h): ~50%; pathology observed in treated larvae ([3]; contiguous trail of excrement from midgut beyond the rectum): constipation or excretory failure
Cc1ncc(CNc2cc(N3CCN(S(=O)(=O)c4ccc(F)cc4)CC3)ccc2[N+](=O)[O-])o1 [Compound 9o, 5-(4-((4-fluorophenyl)sulfonyl)piperazin-1-yl)-N-((2-methyloxazol-5-yl)methyl)-2-nitroaniline] | 106 | 
O=[N+]([O-])c1ccc(N2CCN(S(=O)(=O)c3ccc(F)cc3)CC2)cc1NCc1ccco1 [Compound 9a, 5-(4-((4-fluorophenyl)sulfonyl)piperazin-1-yl)-N-(furan-2-ylmethyl)-2-nitroaniline] | 96 | 
